Test results as given in paper PMC5955769 (ACS chemical neuroscience, 2018).

Experiments:
Nrf2 = assay: Neh2-luc SH-SY5Y cell-based reporter; details: for Nrf2 activity in Neh2-luciferase reporter assay (library screen): IRSF SMART library screen
Summary of the method: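 Luciferase reporter in SH-SY5Y cells carrying the Nrf2 Neh2 fusion (Neh2-luc). It is used to find agents that directly stabilize the Nrf2 transcription factor. Run as a screen of an approved and preclinical drug library, and as concentration-response testing of selected compounds. TBHQ was the reference Nrf2 activator.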

HIF-1α = assay: ODD-luc SH-SY5Y cell reporter; assay type: cell-based; details: SH-SY5Y cells
Summary of the method: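 HIF-1α ODD-luciferase reporter in SH-SY5Y cells, run as concentration-response testing. The PHD inhibitor FG-4592 served as the HIF-activating control.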

SMILES	Nrf2 activity in Neh2-luciferase reporter assay (library screen) (Nrf2)	Nrf2 (Neh2-luc) fold activation (Nrf2; SH-SY5Y cells, fold increase in luminescence relative to vehicle control) [fold]	HIF-1α (ODD-luc) fold activation (HIF-1α) [fold]
Nc1ccccc1NC(=O)c1ccc(CNC(=O)OCc2cccnc2)cc1 [entinostat]	completely inactive		
CC(=O)Nc1ccc(C(=O)Nc2ccccc2N)cc1 [tacedinaline]	inactive		
CC1(C)CNc2ccccc21 [3,3-dimethylindoline (III)]		1.8	
O=C(CCCCCCC(=O)Nc1ccccc1)NO [SAHA]	Nrf2 hits		
O=C(/C=C/C#Cc1cccc(NS(=O)(=O)c2ccccc2)c1)NO [oxamflatin]	Nrf2 hits		
CC(/C=C/C(=O)NO)=C\[C@@H](C)C(=O)c1ccc(N(C)C)cc1 [TSA]	Nrf2 hits		
CN1CCc2c(c3ccccc3n2Cc2ccc(C(=O)NO)cc2)C1 [tubastatin]	Nrf2 hits		2.4
